For 96 molecules, cytotoxicity results are on record in ChEMBL document CHEMBL4513216, “Probing the Open Global Health Chemical Diversity Library for Multistage-Active Starting Points for Next-Generation Antimalarials” (ACS Infect Dis, 2020).

Structures are written as SMILES.

This series can be described thus: Toxicity liver stage against HepG2, at 10uM. In kind it is cell-based. The arrangement: test concentration 10 uM, cell line HepG2-A16-CD81EGFP. As to conditions: human, HepG2-A16-CD81EGFP cells; read-out: INHIBITION
In outline:
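Uninfected HepG2-A16-CD81EGFP cells, 3 × 10^3 per well, 1536-well, plated on prespotted compound at 10 μM final, parasite-free screening media added to match infected plates; puromycin 10 μM positive, DMSO 0.5% negative; run in parallel with 48 h PbLuc assay at 37 °C, 5% CO2; viability by CellTiter-Glo luminescence, normalized to controls.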
For the molecule `CCCC(O)CN1CCC(=O)N(CC)Cc2cc3c(cc21)OCO3` (stereo unspecified), the cytotoxicity at 10 µM is -18.5%. To `O=C1CCNc2cc3c(cc2CN1Cc1ccco1)OCO3` belongs 6.36%; to `CCN1Cc2cc(F)ccc2N(C(=O)C2CCC2)CCC1=O`, -41.2%. On to `Cc1cc2ccccc2n1CC(=O)N[C@@H](C)C(=O)O`, for which the cytotoxicity at 10 µM is 0.77%.

Take `Cc1cc(C)nc(N2CCC(C(=O)Nc3n[nH]c(CC(C)C)n3)CC2)n1`: the cytotoxicity at 10 µM came out at 5.61%.

In the case of `Cn1cnnc1SCCCNC(=O)Nc1ncccn1`, the cytotoxicity at 10 µM came out at 0.252%. On to `COc1ccc(CC(C)(O)CNC(=O)NCc2cccs2)cc1` (stereo unspecified), for which the cytotoxicity at 10 µM worked out at 5.62%. `COC(=O)N1CCc2ccccc2C1C(=O)NCc1ccco1` (stereo unspecified): the cytotoxicity at 10 µM is -1.94%. As for `O=C(Cc1ccccn1)N1C[C@@H](Oc2cccnc2)[C@H]2OCCC[C@H]21`, the cytotoxicity at 10 µM was 7.8%. To `CCc1c(C)n(CC(C)=O)c2nc3ccccc3n2c1=O` belongs 5.44%. `O=C1CC(c2ccccc2F)c2c(n3ccsc3nc2=O)N1` (stereo unspecified): the cytotoxicity at 10 µM was -5.93%.

As for `CCCN(C(=O)COCC)c1cccc(C)c1`, the cytotoxicity at 10 µM came to 0.727%. In the case of `Cc1nc2[nH]cnc(NCCCN3CCOCC3)c-2n1`, the cytotoxicity at 10 µM is -13.3%. With `CNC(=O)[C@@H]1CN(Cc2ccccc2)C[C@H]1C(=O)c1ccc(F)cc1`, the cytotoxicity at 10 µM was -0.17%. For `CC(c1cc(O)nc(NC2CCCC2)n1)n1ncc2ccccc2c1=O` (stereo unspecified), the cytotoxicity at 10 µM was 22.9%. To `CCn1ncc(S(=O)(=O)N[C@@H]2CC[C@@H](n3ccnc3)[C@@H]2O)c1C` belongs -3.4%; to `Cc1ccnc(C2CCN(C(=O)CCn3ncc4ccccc43)C2)n1` (stereo unspecified), -22.3%; to `CCn1cc(CN2CCN(CC(O)c3ccc(C)cc3C)CC2)cn1` (stereo unspecified), -24.6%. On to `c1ccc(-c2cc(CNCCN3CCOCC3)c3nnnn3c2)cc1`, for which the cytotoxicity at 10 µM was -17.6%.

Take `c1ccc(CN2CCC(c3nccnc3-n3ccnc3)CC2)cc1`: the cytotoxicity at 10 µM was -19.6%.

As to `Cc1cc(C2CCCN2C(=O)Nc2cn[nH]c2)on1` (stereo unspecified), the cytotoxicity at 10 µM turned out to be 1.24%. The value for `CN1N=C(C(=O)NCCc2csc(-c3ccccc3)n2)CCC1=O` was 0.621%. As to `Cc1ccc(C2CSCCN2C(=O)NCc2cccnc2)cc1` (stereo unspecified), the cytotoxicity at 10 µM stood at 5.48%. The value for `CCC(C)Oc1cc(C(=O)N(c2cccnc2)C(C)C)ccn1` (stereo unspecified) was 8.77%; that for `COc1cc(NC(=O)N(C)CCC2CC2)ncn1` was -1.3%; that for `Cn1nc(Br)c2c(=O)n(CCc3ccccc3)cnc21` was -1.4%.

On to `CCc1c(C(=O)N2CCOC(C)(C)C2)cnn1-c1ccccn1`, for which the cytotoxicity at 10 µM was -7.92%. As to `COC(=O)C1(NCC(=O)Nc2cc(C)ccc2OC)CCCCC1`, the cytotoxicity at 10 µM is 4.02%.

In the case of `N#CC1(NC(=O)c2nccc3ccccc23)CCSCC1`, the cytotoxicity at 10 µM is 8.8%.

Turning to `Cc1cc(Cn2c(=O)c3c(C(F)(F)F)cc(C)nc3n2C)on1`, the cytotoxicity at 10 µM is -0.976%.

Consider `CNC(=O)CC1CCN(C(=O)NCC2(c3ccccc3F)CC2)CC1`, for which the cytotoxicity at 10 µM amounted to 4.27%. To `CC(C)c1nc(C2CCCN2C(=O)c2ccc3nncn3c2)no1` (stereo unspecified) belongs -10.3%; to `CCS(=O)(=O)c1ccc(N2CCC(NC(=O)c3ccccn3)CC2)cc1`, 10.8%; to `Cc1nnc(C(NS(=O)(=O)c2cc(F)c(C)cc2F)C(C)C)[nH]1` (stereo unspecified), -5.19%. For the molecule `Cc1ccc(S(=O)(=O)NC(C)C#N)cc1Br` (stereo unspecified), the cytotoxicity at 10 µM was 0.727%.

Regarding `CC(NC(=O)CCS(=O)(=O)C1CCCC1)c1nc(-c2ccccc2)c[nH]1` (stereo unspecified), the cytotoxicity at 10 µM was determined as 1.05%. For `O=C(CCC1CCCO1)NCc1ccc(Br)cc1F` (stereo unspecified), the cytotoxicity at 10 µM was found to be 1.6%.

As for `CN(CC1CCCN(S(C)(=O)=O)C1)c1cnn(C)c1` (stereo unspecified), the cytotoxicity at 10 µM is 2.56%. `CN(Cc1cccs1)C(=O)Cn1cc(NC(=O)C(C)(C)C)cn1`: the cytotoxicity at 10 µM is -3.52%. The value for `Cc1ccc(CNCc2nnc3n2CCCC3C(F)(F)F)o1` (stereo unspecified) was 19.5%. Consider `CCc1nc(CNC(=O)Nc2ccc(C(=O)NC)cc2C)cs1`, for which the cytotoxicity at 10 µM came out at 16.4%. The value for `CC(C)S(=O)(=O)NCC1CCCN(C(=O)c2cccnc2)C1` (stereo unspecified) was -7.16%; that for `O=C1NCCO[C@H]2CN(C(=O)Cc3csc4ccccc34)CC[C@@H]12` was -101%. As to `COC[C@H]1CC[C@H]2[C@H](CCN2S(=O)(=O)c2ccccc2)O1`, the cytotoxicity at 10 µM was -1.45%. Take `O=C(c1ccnnc1)N1C[C@H](OCC2CCOCC2)[C@H]2OCCC[C@H]21`: the cytotoxicity at 10 µM amounted to 3.86%.

As to `Cc1noc(C)c1CN(C)C(=O)CN1CC(c2ccccc2)CC1=O` (stereo unspecified), the cytotoxicity at 10 µM was -2.4%. As to `CNc1ncccc1CN1CCN(c2cc(NC3CC3)nc(N)n2)CC1`, the cytotoxicity at 10 µM is -6.58%. Turning to `CCCN1CCCn2nc(CNC(=O)CN(C)C3CCCC3)cc2C1`, the cytotoxicity at 10 µM is -0.992%. As for `c1cncc(NCCNC2CCCNC2)c1` (stereo unspecified), the cytotoxicity at 10 µM was -4.5%.

Regarding `O=C(NC1CC(=O)N(C2Cc3ccccc3C2)C1)c1ccsc1` (stereo unspecified), the cytotoxicity at 10 µM was -1.98%. The value for `CC(C)Cc1cc(C(=O)N2CCC(Oc3cccnc3)CC2)n(C)n1` was -0.423%; that for `CC(C)=CCN1CC2(CCN(Cc3ncc[nH]3)CC2)CC1=O` was -10.8%; that for `CSc1cccc(CN(C)C(=O)Cn2ncc(N(C)C)cc2=O)c1` was 0.0849%.

Consider `CSc1ncccc1C(=O)N(C)C(C)Cc1ccccn1` (stereo unspecified), for which the cytotoxicity at 10 µM turned out to be 2.28%. The value for `Cc1ccc(C(=O)N2CCC3(CC2)C(=O)NCCN3C)cc1O` was -0.081%; that for `Cc1ccc(CCNC(=O)CC2COCCN2S(=O)(=O)N(C)C)o1` (stereo unspecified) was 3.39%; that for `O=C1NCC2(CCCN(C(=O)Cn3nc4ccccc4n3)CC2)O1` (stereo unspecified) was -3.45%. Take `O=C(NCCc1c[nH]cn1)c1ccc(S(=O)(=O)NC2CCOC2)cc1` (stereo unspecified): the cytotoxicity at 10 µM is -1.91%. `CCNC(=O)C(C)Oc1ccc(N(C)S(C)(=O)=O)cc1` (stereo unspecified): the cytotoxicity at 10 µM was determined as 1.07%. As for `O=C(NCc1cc(O)ncn1)C1COc2ccccc2C1` (stereo unspecified), the cytotoxicity at 10 µM was -9.76%. The value for `Cc1nc(CN2CCC(C(=O)O)(n3ccc(-c4ccco4)n3)CC2)co1` was -12.1%. Take `CCS(=O)(=O)N1CCC(c2nnc(Cn3cccn3)n2C2CC2)CC1`: the cytotoxicity at 10 µM was -14.2%.

Turning to `COc1ccccc1-c1cc(C(F)(F)F)c2c(C)nn(CC(=O)O)c2n1`, the cytotoxicity at 10 µM is 5.25%. To `CCc1cnc(CN(C)C2CCN(Cc3nnc(C4CC4)n3C)C2)o1` (stereo unspecified) belongs -5.09%. `CSCCC(=O)N1CCCN(Cc2cnn(C(C)C)c2)CC1`: the cytotoxicity at 10 µM is -25.3%.

For the molecule `CCOc1ccc(CNC(C)c2ccc3[nH]c(=O)[nH]c3c2)cc1` (stereo unspecified), the cytotoxicity at 10 µM is -7.79%.

Consider `OCCN1CCC(CNCc2ccccc2OC(F)(F)F)CC1`, for which the cytotoxicity at 10 µM is -13.7%. The value for `Cc1cc(C)n(CC2CN(Cc3nnc(C)o3)CCO2)n1` (stereo unspecified) was -7.95%; that for `CN(C)c1ccc(C(=O)Nc2cn[nH]c2)cc1` was -0.279%. As for `CN(Cc1ccco1)C(=O)NC1CCCN(c2ncccn2)C1` (stereo unspecified), the cytotoxicity at 10 µM was -13.6%.

Turning to `COCCN1CCC(C(=O)c2cc(F)ccc2F)CC1`, the cytotoxicity at 10 µM is -9.47%. The value for `Cc1ccc(CC(=O)N2CCCC(n3nc(C)cc3C)C2)cn1` (stereo unspecified) was -8.54%.

In the case of `COCCOc1ccc(NC(=O)C2CC(=O)N(CC3CC3)C2)cn1` (stereo unspecified), the cytotoxicity at 10 µM is -30.7%. To `COCCOc1ccc(NC(=O)C2CC(=O)N(C3CC3)C2)cn1` (stereo unspecified) belongs -6.93%; to `CN(C)c1ncccc1CNC(=O)N1CCCC1c1cccs1` (stereo unspecified), -12%. To `Cc1nc(C)n(CC2CCCCN2CC(=O)Nc2nnc(C)s2)n1` (stereo unspecified) belongs -10.6%.

For the molecule `NC(=O)CN1CCCN(C(=O)Cc2ccc(F)cc2)CC1`, the cytotoxicity at 10 µM was -9.17%.

Take `Cc1c(C(=O)N2CCCC(n3cccn3)C2)nnn1-c1ccccc1` (stereo unspecified): the cytotoxicity at 10 µM is -3.45%.

For `Cc1cnn(CC2CCCCN2C(=O)Cc2cn3ccsc3n2)c1` (stereo unspecified), the cytotoxicity at 10 µM was -5.5%. Take `CCCc1nc(CN2CCCC(c3noc(C4CC4)n3)C2)no1` (stereo unspecified): the cytotoxicity at 10 µM is -8.87%. For `Cc1ccc(CC(=O)N2CCN(C3CCOC3=O)CC2)cc1` (stereo unspecified), the cytotoxicity at 10 µM is -18.7%.

As to `CCN(CC)CCNC(=O)c1cnc(C(C)(C)C)s1`, the cytotoxicity at 10 µM is -8.94%. Turning to `CN(CCc1ccccn1)S(=O)(=O)N1CCCC1c1ccco1` (stereo unspecified), the cytotoxicity at 10 µM is -14.8%. For `Cc1nc(C)n(CC2CCCN(c3ncnc4[nH]ccc34)C2)n1` (stereo unspecified), the cytotoxicity at 10 µM came out at 12.8%. As for `c1ncn(CC2CN(CC3CCCC3)CCO2)n1` (stereo unspecified), the cytotoxicity at 10 µM was determined as 4.93%. For `COc1cc(COCC2CCN(Cc3cccnc3)CC2)cc(OC)c1`, the cytotoxicity at 10 µM is 0%. To `CC(C)NC(=O)N1CCC2(CCC(=O)N2CCN2CCCC2)CC1` belongs 3.7%. To `CCO[C@H]1CC[C@H]2[C@H]1OCCN2CCOCc1ccccc1` belongs -111%; to `Cc1ccoc1C(=O)N1CC[C@@H]2CN(C3CCOCC3)CCO[C@@H]2C1`, -120%.

As to `O=C1[C@H]2CN(c3ncccn3)C[C@H]2CN1Cc1ccncc1`, the cytotoxicity at 10 µM is -12.1%. In the case of `CCS(=O)(=O)N1CCC[C@]2(C(=O)N(C)C)CN(c3ccccn3)C[C@@H]2C1`, the cytotoxicity at 10 µM is -8.93%. The value for `Cc1cc(C(=O)N2CCC3(CC2)C(=O)N(C)CCN3CC2CC2)c(C)o1` was -96.5%; that for `CN1CC(=O)N(c2ccccc2)CC12CCN(C(=O)CC1CC1)C2` (stereo unspecified) was 0.972%; that for `Cc1cc(CCC(=O)Nc2nncs2)nc(C2CCCN2)n1` (stereo unspecified) was -28%.

For the molecule `COCCC(=O)NCCn1nc(C2CCNC2)c2cccnc21` (stereo unspecified), the cytotoxicity at 10 µM is -16.5%. The value for `O=C(c1cccnc1)N1C[C@H]2CC[C@@H](C1)N(Cc1ncc[nH]1)C2` was -13.2%.
